Laboratory results published in article PMC7114172 (ACS Omega, 2020).
Bridge positions count the residues as written; N and C are the ends. Square brackets hold non-standard residues; d marks the D form. Ends that are not written are not given here. Peptide text beside a SMILES is read from it. * marks the point of attachment. Myristoyl = CCCCCCCCCCCCCC(=O)*; Phe(ol) = N[C@H](CO)Cc1ccccc1; Aib = CC(C)(N)C(=O)O; NHCH2CH2OH = OCCN*; For = O=C*

What was measured:
[1] = tested on: LPS E. coli K-235; test: LPS binding, dansyl cadaverine; design: species or system Escherichia coli; conditions: LPS E. coli K-235 280 μg/mL, DC 12 μM, 10 mM phosphate buffer pH 7.4, 25 °C
In short: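 Test peptide was added in small successive aliquots to a preformed DC:LPS complex. […] Excitation was at 340 nm and emission scanned 420–600 nm (slits 2.5/5 nm). Probe occupancy was calculated as (F−F0)/(Fmax−F0), where F0 is DC alone, Fmax is DC at maximum LPS, and F is DC–LPS at each peptide concentration. A positive-control peptide was run first.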

[2] = tested on: S. aureus (ATCC 8530); conditions: concentration at which no viable colonies are formed; 10 mM phosphate buffer pH 7.4; cited from earlier work
[3] = tested on: E. coli K-12 strain MG1655 (CGSC-7740); conditions: concentration at which no viable colonies are formed; 10 mM phosphate buffer pH 7.4; cited from earlier work

Molecule	Relative binding affinity to LPS (DC displacement) [1]	MBC, S. aureus [2] [µM]	MBC, E. coli [3] [µM]
CC(=O)NC(C)(C)C(=O)N1CCC[C@H]1C(=O)NC(C)(C)C(=O)N[C@@H](C)C(=O)NC(C)(C)C(=O)N[C@@H](C)C(=O)N[C@@H](CCC(N)=O)C(=O)NC(C)(C)C(=O)N[C@H](C(=O)NC(C)(C)C(=O)NCC(=O)N[C@@H](CC(C)C)C(=O)NC(C)(C)C(=O)N1CCC[C@H]1C(=O)N[C@H](C(=O)NC(C)(C)C(=O)NC(C)(C)C(=O)N[C@@H](CCC(=O)O)C(=O)N[C@@H](CCC(N)=O)C(=O)N[C@H](CO)Cc1ccccc1)C(C)C)C(C)C [alamethicin] (Ac-[Aib]P[Aib]A[Aib]AQ[Aib]V[Aib]GL[Aib]PV[Aib][Aib]EQ[Phe(ol)]; N-terminus assumed)	weak affinity as compared to polymyxin B	–	–
CC(C)C[C@@H](NC(=O)[C@H](C)NC(=O)CNC(=O)[C@@H](NC=O)C(C)C)C(=O)N[C@@H](C)C(=O)N[C@@H](C(=O)N[C@H](C(=O)N[C@@H](C(=O)N[C@@H](Cc1c[nH]c2ccccc12)C(=O)N[C@H](CC(C)C)C(=O)N[C@@H](Cc1c[nH]c2ccccc12)C(=O)N[C@H](CC(C)C)C(=O)N[C@@H](Cc1c[nH]c2ccccc12)C(=O)N[C@H](CC(C)C)C(=O)N[C@@H](Cc1c[nH]c2ccccc12)C(=O)NCCO)C(C)C)C(C)C)C(C)C [gramicidin A] (For-VGA[dL]A[dV]V[dV]W[dL]W[dL]W[dL]W-NHCH2CH2OH; N-terminus and C-terminus assumed)	weak affinity as compared to polymyxin B	–	–
ACPIFTKIQGTYRGKAKCK (disulfide 2-18 (inferred)) [Phd1]	more affinity as compared to Phd2-3 and MPhd2-3	20	19
Myristoyl-ACPIFTKIQGTYRGKAKCK (disulfide 2-18 (inferred)) [MPhd1]	more affinity as compared to Phd2-3 and MPhd2-3	5	5
Myristoyl-FCPRRYKQIGTGLPGTKCK (disulfide 2-18 (inferred)) [MPhd2]	–	5	6
Myristoyl-SCLPKEEQIGKSTRGRKCRRKK (disulfide 2-18 (inferred)) [MPhd3]	–	4	4
cyclized isooctanoyl BTBB(BF^dLBBT) (lariat or depsi) [polymyxin B]	strong binding compared to HBD2-3 as well as LL37 and melittin	–	–
